# A selection: hits, their analogues and other compounds. The true share with any hit is near 3.5%.
# PRMT1 inh – PRMT1 methyltransferase inhibitors, primary screen, biochemical, fluorescence polarization; Protein arginine N-methyltransferase 1 (Homo sapiens), Q99873; recombinant PRMT1, activity-based probe fluorescence polarization; inhibition, % at 2.79 µM; 1.3% of 370,000 active;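 active = inhibition above about 21% made by adding two undisclosed values, limit read from the data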
# Target sequence (Q99873 whole entry, looked up): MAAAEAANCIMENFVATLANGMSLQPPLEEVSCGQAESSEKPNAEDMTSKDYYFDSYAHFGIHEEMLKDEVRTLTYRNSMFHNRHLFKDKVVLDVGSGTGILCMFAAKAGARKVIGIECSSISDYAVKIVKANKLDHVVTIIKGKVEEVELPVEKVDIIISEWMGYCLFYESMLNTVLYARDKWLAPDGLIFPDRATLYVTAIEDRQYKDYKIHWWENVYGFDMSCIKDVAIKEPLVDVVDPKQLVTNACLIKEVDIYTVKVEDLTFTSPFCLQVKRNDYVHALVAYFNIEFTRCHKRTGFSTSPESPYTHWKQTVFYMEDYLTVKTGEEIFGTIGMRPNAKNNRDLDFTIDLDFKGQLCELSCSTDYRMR
# rCAG RNA binder – binders of r(CAG) RNA repeats, primary screen, biochemical, fluorescence; r(CAG) RNA repeat, TO-PRO-1 dye displacement fluorescence; inhibition, % at 3 µM; 1.3% of 370,000 active; AID 651821, 2012;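 active = inhibition above the plate cutoff, the mean of all test compounds on that plate plus 3 SD, cut at about 35% in these data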;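 also: 0% = DMSO alone and 100% = 100 µM mitoxantrone as full dye displacement; higher means more dye released from RNA so lower well fluorescence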
# ABHD4 inh – ABHD4 inhibitors, primary screen, biochemical, fluorescence polarization, mouse | (Lyso)-N-acylphosphatidylethanolamine lipase (Mus musculus), Q8VD66 | purified mABHD4, FP-Rh probe fluorescence polarization | inhibition, % at 8.92 µM | 0.54% of 370,000 active;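 active = inhibition exceeding the mean over every tested compound plus 3 SD, cut at about 30% in these data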;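 also: 0% = plate median of compound wells and 100% = S159A mutant with DMSO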
#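 System: mouse ABHD4 enzyme, wild type / Medium: HEPES pH 7.0, NaCl, Pluronic buffer / Reagent: FP-Rh activity-based fluorescent probe / Control set: S159A mutant high control, sample median low control / Detection: fluorescence polarization with parallel and perpendicular emission, 525/598 nm / Schedule: 45 min + 60 min at 25 °C / Compound dosing: 8.92 µM, single dose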
# HTRA1 inh – HTRA1 serine protease inhibitors, primary screen, biochemical, fluorescence polarization, HTS; Q92743; recombinant HTRA1, FP-rhodamine activity-based probe; inhibition, % at 5.96 µM; 0.5% of 340,000 active; in the data active = inhibition above about 36%;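 also: 0% = enzyme with DMSO and 100% = wells lacking enzyme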
# TCR-CD3 inh – inhibitors of human TCR-CD3 interaction, primary screen, biochemical, fluorescence, TAMRA-labeled TCR probe | inhibition, % at 9.4 µM | 0.37% of 360,000 active | AID 651800, 2012; in the data active = inhibition above about 19%;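 also: recombinant mutant TCR 2C K166C tagged with TAMRA read by polarization; 0% = receptor in buffer alone and 100% = receptor with positive control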
# SIAE primary – human SIAE inhibitors, primary screen, biochemical, fluorescence polarization, FP-Rh probe, 1536-well HTS; SIAE FP-Rh probe binding; inhibition, % at 9.66 µM; 0.69% of 370,000 active; Sialate O-acetylesterase (Homo sapiens), Q9HAT2;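 active = inhibition above a cutoff: mean of compounds within the control limits plus 3 SD of those, cut at about 17% in these data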;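 also: 0% = plate median of compound wells and 100% = probe without SIAE protein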
# PRMT1 confirm – PRMT1 methyltransferase inhibitors, confirmation, biochemical, fluorescence polarization, triplicate. shares compounds with PRMT1 inh. recombinant His-PRMT1, activity-based probe fluorescence polarization. inhibition, % at 2.79 µM. 42% of 3,300 active;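 active = mean inhibition across replicates above the hit cutoff derived for the earlier primary screen, cut at about 22% in these data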
# * = called active by the depositor; . = no result shown.
SMILES,PRMT1 inh,rCAG RNA binder,ABHD4 inh,HTRA1 inh,TCR-CD3 inh,SIAE primary,PRMT1 confirm
COc1cccc(N2CCN(CC(=O)NCc3ccc(Cl)cc3)CC2)c1,0,1,2,.,.,0,.
CCCCN1CCN(C(=O)C2CCCN(C(=O)c3ccc4c(c3)NC(=O)CS4)C2)CC1 (stereo not drawn),-3,1,4,.,.,1,.
CN(C)c1ccc(C(CNC(=O)c2ccccc2F)c2c[nH]c3ccccc23)cc1 (stereo not drawn),-3,9,2,-5,-3,0,.
COc1ccc(-c2csc(=Nc3ccccc3)n2CCO)cc1,59*,-1,-5,3,-8,5,-6
Cc1ccc(S(=O)(=O)CCSC(=N)N)cc1,25*,-5,-1,4,6,3,7
c1ccc(Nc2cccc(Nc3ccccc3)n2)cc1,37*,3,19,11,-9,-4,42*
Cc1ccccc1NCc1nc2ccccc2n1C,1,-2,0,1,2,12,.
C=CCn1c(SCC(C)=O)nc2scc(-c3ccc(C)o3)c2c1=O,25*,0,1,-6,-6,-4,10
COc1cc(OC)c(C2CC(=O)N3CN(c4ccc(C)cc4)CSC3=C2C#N)cc1OC (stereo not drawn),62*,33,17,-3,-4,-4,93*
Oc1ccc(N2CCN(Cc3ccc(OCCCN4CCCCC4)cc3)CC2)cc1,28*,4,0,13,-6,-2,1
COc1cc([N+](=O)[O-])cc(/C=N\NC(=O)C2COc3ccccc3O2)c1O (stereo not drawn),-2,24,17,18,6,4,.
NC(=O)C1(N2CCCCC2)CCN(C(=S)Nc2ccc(S(N)(=O)=O)cc2)CC1,27*,1,-7,-2,-1,2,36*
O=C(NCC(c1cccs1)N1CCOCC1)c1cccc(S(=O)(=O)Nc2ccc(F)cc2)c1 (stereo not drawn),-2,8,5,0,3,4,.
CN1C(=O)c2cc(NC(=O)Nc3ccccc3)ccc2OC[C@H]2O[C@@H](CC(=O)NC3CCC3)CC[C@@H]21,7,4,12,.,.,-2,.
COC(=O)C1=C2SC(C)C(=O)N2C(N)=C(C#N)C1c1cc(OC)c(OC)c(OC)c1 (stereo not drawn),31*,14,-9,4,-7,-1,6
O=C(O)c1cc(N=Nc2c(O)ccc3ccccc23)cc(C(=O)O)c1,4,-1,-3,6,-8,-5,.
COc1cc(CNc2ccc3[nH]c(=O)[nH]c3c2)ccc1OCc1ccc(C)cc1,35*,15,20,-1,-1,12,8
Nc1nc2ncccc2cc1C(=O)c1c[nH]c2ccccc12,-5,4,0,.,.,-2,.
CCCCC(=O)Nc1c(O)c2ccccc2[nH]c1=O,31*,-1,-3,4,-4,-1,-3
O=C(N/N=C/C=C\c1ccco1)c1cccnc1,8,11,2,6,7,13,.
Cc1cnn(-c2ccccc2)c1NC(=O)COCc1ccccc1,-3,0,0,.,.,2,.
O=C(NOCc1ccccc1)OCc1ccccc1,0,-1,-11,4,1,-6,.
O=C1C=CC(=O)N1CCCCCCN1C(=O)C=CC1=O,93*,2,5,.,1,9,90*
COc1ccc(CCNC(=O)CSc2nc3[nH]c(=O)cc(O)c3s2)cc1,29*,22,10,-3,1,7,4
O=C(NCc1ccc2c(c1)OCO2)c1nc(S(=O)(=O)Cc2ccccc2)ncc1Cl,25*,1,-6,3,3,-2,17
CN1CCN(C(=O)CCN2C(=O)/C(=C\c3ccccc3F)SC2=S)CC1,28*,6,-47,-6,-45,-6,6
Cc1ccc2nc(N3C(=O)C(O)=C(C(=O)c4ccco4)C3c3cccs3)sc2c1 (stereo not drawn),35*,31,11,-32,2,0,12

# Bioassay records: PubChem BioAssay, The Scripps Research Institute Molecular Screening Center
